An excerpt weighted towards active compounds, which were near 4% of everything screened.
OX1R antag-1 – antagonists of human orexin 1 receptor (OX1R); OX1R-expressing cells, FRET antagonist read-out; Orexin/Hypocretin receptor type 1 (Homo sapiens), O43613; AID 485270, 2010; inhibition, % at 6.6 µM; 330,000 tested, 1.8% active; in the data active means inhibition mostly above about 38%, no sharp cut-off; inactive means mostly below about 40%;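 further: 0% = agonist challenge alone and 100% = reference antagonist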
Target sequence (O43613 whole entry, looked up): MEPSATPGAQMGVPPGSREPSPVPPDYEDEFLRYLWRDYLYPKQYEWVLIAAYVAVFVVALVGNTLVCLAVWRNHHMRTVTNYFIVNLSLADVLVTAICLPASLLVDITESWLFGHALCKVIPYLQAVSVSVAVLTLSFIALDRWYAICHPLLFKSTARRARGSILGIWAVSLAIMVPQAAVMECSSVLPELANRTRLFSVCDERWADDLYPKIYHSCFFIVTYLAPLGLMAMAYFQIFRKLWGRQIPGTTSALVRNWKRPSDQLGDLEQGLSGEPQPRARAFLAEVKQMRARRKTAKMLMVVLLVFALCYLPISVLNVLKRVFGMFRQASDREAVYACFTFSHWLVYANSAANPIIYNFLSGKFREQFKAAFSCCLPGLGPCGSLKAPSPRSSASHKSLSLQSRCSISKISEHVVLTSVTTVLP
OX1R antag-2 – OX1R (HCRTR1) antagonists, primary screen, fluorescence, CHO/OX1R cells, Fluo-8 calcium, orexin A. Orexin/Hypocretin receptor type 1 (Homo sapiens), O43613. Fluo-8 calcium fluorescence. inhibition, % at 5 µM. 330,000 tested, 0.43% active. AID 434989, 2010;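 active means inhibition above its plate's threshold, mean inhibition of all tested compounds on the plate plus 3 SD, cut at about 37% in these data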;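 further: 0% = orexin A challenge wells and 100% = SB-334867-A antagonist wells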
TAAR1 ag – human TAAR1 agonists, primary screen, Fluo-8 calcium fluorescence, CHO RD-HGA16 cells | Trace amine-associated receptor 1 (Homo sapiens), Q96RJ0 | vehicle wells 0%, saturating PEA agonist 100% | activation, % at 3 µM | 360,000 tested, 0.99% active | AID 624467, 2012;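 active means activation above the mean activation of all test compounds in the run plus 3 SD, cut at about 38% in these data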
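Test system: RD-HGA16 (CHO) cells co-expressing Gα16 and hTAAR1 | Doses: Single dose, 3 µM | Schedule: 17-24 h seeding, 75 min 37 °C dye, 30 min RT | Evaluation: % activation from peak over basal fluorescence ratio, DMSO-to-PEA scaled | Technique: Kinetic Fluo-8 calcium fluorescence | Benchmarks: Low control DMSO, high control PEA (EC100)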
TAAR1 antag – human TAAR1 antagonists, primary screen, Fluo-8 calcium fluorescence, CHO RD-HGA16 cells | AID 624466, 2012 | inhibition, % at 3 µM | 360,000 tested, 1.5% active | antagonist | Trace amine-associated receptor 1 (Homo sapiens), Q96RJ0;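 active means inhibition above a per-plate cutoff, the mean inhibition of test compounds on that plate plus 3 SD, cut at about 49% in these data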;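 further: 0% = DMSO plus EC80 beta-PEA response and 100% = DMSO alone without agonist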
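Assay system: RD-HGA16 CHO cells with stable hTAAR1 and Gα16 / Reagent: EC80 β-phenethylamine stimulus / Doses: 3 µM, single point / Timing: dye loading 75 min at 37 °C, then 30 min room temperature / Measured by: Fluo-8 intracellular calcium dye fluorescence, real-time kinetic reads / Controls: vehicle wells and EC80 agonist wells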
CHO parental Ca – ATP-evoked calcium signal inhibitors, parental CHO, primary screen, counter-screen for OX1R antagonist project, cell-based, fluorescence, Fluo-8 calcium dye | parental CHO-K1, ATP-induced calcium, Fluo-8 fluorescence | 330,000 tested, 0.63% active | inhibition, % at 5.6 µM;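 active means inhibition above that plate's mean sample inhibition plus 3 SD, cut at about 26% in these data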;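 further: 0% = ATP-challenged DMSO wells and 100% = DMSO wells without ATP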
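Material: parental CHO cells / Compound: single nominal dose of 5.6 µM per compound / Signal: Fluo-8 fluorescence / Replicates: singlicate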
* hit, by the source's call; / = no result shown.

SMILES	OX1R antag-1	OX1R antag-2	TAAR1 ag	TAAR1 antag	CHO parental Ca
Cc1ccccc1NC(=O)CCS(=O)(=O)c1cccc2nonc12	55.0*	-14.0	2.6	-12.7	-3.0
O=C(CN(C(=O)c1csnn1)c1ccc(F)c(Cl)c1)NC1CCCC1	1.3	-20.6	5.9	-19.5	-3.2
COc1ccc(-c2ccc3c(c2)S(=O)(=O)c2cccc(C(=O)NCc4cc(C)oc4C(F)(F)F)c2C3=O)cc1OC	8.1	25.6	/	/	-11.5
COc1ccc(C(=O)Nc2cccc(S(=O)(=O)N3CCCC3)c2)cc1S(=O)(=O)N1CCOCC1	7.6	-23.9	2.3	1.0	-23.5
Cc1ccc(S(=O)(=O)N2C[C@]3(O)C[C@@H]4C(=O)N(c5ccccc5)C(=O)[C@@H]4C[C@]3(OC(=O)NC3CCCC3)C2)cc1	/	/	3.3	-5.4	/
COc1cccc(-c2cc(CNC(=O)[C@H]3O[C@@H](n4cnc(C(N)=O)n4)[C@H](O)[C@@H]3O)no2)c1	/	/	2.8	-42.0	/
CC(OC(=O)c1ccccc1NCCO)C(=O)NCC(=O)Nc1ccc(F)c(F)c1F (stereo not given)	13.9	-15.9	0.7	-9.2	-19.7
O=C(C1=C[C@H](c2csc3ccccc23)C[C@H](OCc2ccc(CO)cc2)O1)N1CCCCCCC1	22.1	-0.7	10.7	31.4	-7.0
Cn1c(N)c(C(=O)COC(=O)CC2CC3CCC2C3)c(=O)n(C)c1=O (stereo not given)	30.1	-2.6	40.1*	-5.3	4.4
O=c1c2ccccc2nc2c3ccccc3cnn12	41.2*	-18.6	5.2	6.8	-9.8
CCOc1ccccc1N(CC(=O)Nc1c(C)n(C)n(-c2ccccc2)c1=O)S(=O)(=O)c1ccccc1	57.4*	-2.2	6.1	17.5	-9.0
COCCCN1C(=O)C(CC(=O)NCc2cccc3ccccc23)CC(C(=O)N(C(C)C)C(C)C)=C1C (stereo not given)	/	/	2.9	-21.8	/
CCN(CC)S(=O)(=O)c1ccc(OC)c(NC(=S)Nc2cccc(C)c2C)c1	10.4	-6.5	0.4	-6.9	-4.5
CCN(CC1COc2ccccc2O1)C(=O)c1ccc(Cl)c(S(=O)(=O)N2CC(C)OC(C)C2)c1 (stereo not given)	49.8*	-10.6	0.7	-15.3	-15.3
C=CCN(c1ccccc1Cl)S(=O)(=O)c1cccc(C(=O)NCCc2ccc(OC)cc2)c1	32.9	10.0	4.7	60.6*	10.0
CC[C@@H](Nc1ncnc2c1oc1ccccc12)C(=O)O	8.1	-3.0	1.4	-13.6	98.8*
Cc1cc(C)cc(NC(=O)c2cc(C)n(Cc3cccs3)c2C)c1	16.6	9.9	2.2	-11.9	58.6*
O=C(Nc1nc2ccccc2s1)c1cc(-c2ccccc2)nn1-c1ccccc1	29.7	15.4	-0.1	14.9	41.7*
CN(C1CCCCC1)C(CNS(=O)(=O)c1ccc(Cl)cc1)c1ccccc1 (stereo not given)	4.0	-37.5	-0.3	-15.5	-14.9
COc1ccc(S(=O)(=O)N2CCC(C(=O)NC3CCCCC3C)CC2)cc1 (stereo not given)	15.9	-16.5	0.2	3.0	-0.3
CCC(CC)c1nnc(NC(=O)Cc2ccccc2[N+](=O)[O-])s1	3.8	-7.8	49.5*	-8.9	-13.9
O=[N+]([O-])c1ccc(Nc2ccccc2)c2nonc12	68.0*	16.7	6.1	9.9	16.2
O=C(CNC(=O)c1ccco1)N=Nc1c(O)[nH]c2ccc([N+](=O)[O-])cc12	62.7*	-2.6	4.8	-3.1	2.5
CCOC(=O)n1ccc(C(=O)Nc2ccccc2F)n1	7.1	-7.2	17.0	2.6	29.0*
Cc1ccc2nc(N(CCCN(C)C)C(=O)c3ccc(S(=O)(=O)N4CCCCCC4)cc3)sc2c1	1.3	-17.3	50.0*	15.2	3.8
SMILES	OX1R antag-1	OX1R antag-2	TAAR1 ag	TAAR1 antag	CHO parental Ca
CSc1ccccc1NC(=O)CN(C)C(=O)COc1cccc2cccnc12	32.1*	-4.2	1.0	-12.2	-9.8
COc1ccc(-c2csc(C(O)c3ccc(F)cc3)n2)cc1 (stereo not given)	/	/	61.7*	78.4*	/
COc1cc(C(=O)NCCN2C(=O)S/C(=C\c3cccs3)C2=O)cc(OC)c1OC	47.9	-30.6	12.1	40.9	-15.9
CC(C)C[C@H]1COc2ccc(Cl)cc2S(=O)(=O)N1C[C@H](NC(=O)OC(C)(C)C)C(C)C	/	/	3.9	-41.7	/
Cc1ccccc1N=C1SC(CC(=O)Nc2ccc3ccccc3c2)C(=O)N1Cc1ccccn1 (stereo not given)	15.8	19.0	9.8	50.6*	3.7
S=C(Nc1ccc(Cl)c(Cl)c1)NC1CCCCC1	59.4*	24.1	/	/	37.6*
Cc1ccc(Oc2ncccc2C(=O)NC2CCSC2=O)cc1 (stereo not given)	15.9	-9.1	8.3	-7.0	-14.4
CCOc1ccc2nc3ccc4[nH]onc4c3c2c1	44.2*	42.6	-1.6	25.6	-8.5
CCNCc1cc(Cl)c(OCc2ccccc2)c(OCC)c1	6.8	-3.7	1.9	18.3	-13.4
CCN=C(NCC)SC1CC(=O)N(c2cccc(OC)c2)C1=O (stereo not given)	10.1	6.3	23.4	54.9*	-6.9
O=C1CCC(c2ccccc2)c2ccccc21 (stereo not given)	9.0	-8.2	-2.5	-7.3	-17.7
O=S(=O)(Nc1ccc2cn[nH]c2c1)c1ccc(Cl)s1	28.4	-0.4	0.5	19.2	4.0
COc1cc(N2CCCC2)c(OC)cc1/C=C(/C#N)c1cccc(F)c1	15.0	45.7*	/	/	50.6*
CC(=O)Nc1ccc(OCC(O)Cn2nc(C)c(C)c2C)cc1 (stereo not given)	0.6	-2.4	3.2	1.3	-9.4
O=C(CSc1cccc[n+]1[O-])c1cc2ccccc2o1	72.3*	-2.0	/	/	0.1
CS(=O)(=O)c1cccc(NC(=O)C2CCCN2S(=O)(=O)c2ccc(F)cc2)c1 (stereo not given)	54.9*	19.9	-1.6	4.5	-3.2
O=C1ON=C(c2ccccc2)/C1=C/c1ccco1	34.5	-0.4	2.2	-2.6	-3.6
C=CCn1c(O)c(CN2CCCCC2)c(C)c(C#N)c1=O	18.5	-2.0	16.6	-25.6	10.9
c1ccc2c(c1)Cc1cc3ccccc3nc1-2	28.1	-3.6	2.9	5.3	-16.5
CCOc1cc(CNCc2ccccc2)ccc1OCc1ccc(Cl)cc1	-13.3	69.0*	48.3*	47.3	92.1*
COc1ccc(-c2csc(NC(=O)C3=NN(c4ccccc4)C(=O)CC3)n2)cc1	37.3	-12.9	18.3	56.6*	1.7
CSCCC(NC(=O)c1cccc(C)c1)C(=O)Nc1sccc1C(N)=O (stereo not given)	12.7	-9.6	3.7	-21.7	-10.4
O=C(NC1CCN(Cc2ccccc2)CC1)C1CCN(S(=O)(=O)c2cccc3cccnc23)CC1	13.6	-6.1	2.1	10.0	-18.5
COc1ccc2oc(C(=O)NC3(C)CCS(=O)(=O)C3)c(C)c2c1 (stereo not given)	3.2	-10.7	0.6	-3.1	-4.3
CCNC(=O)CON=C1c2ccccc2-c2ccccc21	60.2	-14.3	-0.9	-2.6	-8.6
COc1ccc(CC(=O)NNS(=O)(=O)c2ccccc2)cc1OC	16.5	-9.8	0.2	2.2	-10.5

Screens as filed in PubChem BioAssay.
